The source made the active and inactive calls. The calls are words filed in the database; no cut-off is given here.

For orientation: Kd means the constant that tells how readily two partners part at equilibrium. A lower Kd goes with higher affinity. What is called ΔTm is the shift of the melting midpoint relative to a reference. Usually EC50 stands for the midpoint of the concentration-response curve. One may read the IC50 as the concentration that inhibits the measured activity by half.

Test [1] concerns the target T1, Mitochondrial inner membrane m-AAA protease component AFG3L2 (Homo sapiens, UniProt Q9Y4W6). As to the kind of experiment: Displacement of (1-(2-aminoethyl)-3,5-dimethyl-1H-pyrazol-4-yl)(4-((1-neopentyl-1H-benzo[d]imidazol-2-yl)methyl)piperazin-1-yl)methanone from AFG3L2 in vorinostat-stimulated human Jurkat 2C4 cells infected with latent HIV-1 by pull-down experiment based competitive binding assay. Format: tissue-based. The essentials:
(§1)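 Affinity matrix made by immobilizing the aminoethyl-linked probe on Sepharose beads at 5.8, 3 and 1.4 mM; beads exposed to lysates of Jurkat 2C4 cells pretreated with vorinostat (250 nM); bound proteins pulled down, with free compound competing for binding.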

The species named for test [2] is Homo sapiens. As to the kind of experiment: Binding affinity to recombinant FTase (unknown origin) assessed as change in melting temperature at 20 uM by TdF assay.
In test [3] the test system is Human immunodeficiency virus 1. As to the kind of experiment: Potentiation of vorinostat-induced reactivation of latent HIV-1 infected in human Jurkat 2C4 cells assessed as increase in HIV-1 transcription incubated for 24 hrs in presence of vorinostat by Steady-Glo luciferase reporter gene assay. Format: functional, organism-based. As to conditions: Human immunodeficiency virus 1, 2C4, 24 h.

Test [4] has as its target T2, NmrA-like family domain-containing protein 1 (Homo sapiens, UniProt Q9HBL8). As to the kind of experiment: Displacement of (1-(2-aminoethyl)-3,5-dimethyl-1H-pyrazol-4-yl)(4-((1-neopentyl-1H-benzo[d]imidazol-2-yl)methyl)piperazin-1-yl)methanone from NMRAL1 in vorinostat-stimulated human Jurkat 2C4 cells infected with latent HIV-1 by pull-down experiment based competitive binding assay. It counts as tissue-based. Put shortly:
as §1

Test [5] is described as follows: Inhibition of rat recombinant FTase expressed in Escherichia coli using 3H-FPP and biotinylated-DESGPGCMSCKCVLS peptide as substrates incubated for 30 mins in presence of 5 mM thiosulfate by scintillation proximity assay. Put shortly: (§2)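 Cell-free FTase inhibition assay, standard protocol; anion-dependent variants repeated with added anion (dimethylallyl diphosphate at increasing concentrations, or other anions) beyond the standard-protocol level.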
On the technique in general: In a scintillation proximity assay essentially only radioactivity close to the scintillant gives light.

Test [6] is described as follows: Inhibition of recombinant rat FTase expressed in Escherichia coli using 3H-FPP and biotinylated-DESGPGCMSCKCVLS peptide as substrates incubated for 30 mins in presence of 5 mM pyrophosphate by scintillation proximity assay. The essentials:
as §2

Test [7] in a line: Inhibition of recombinant rat FTase expressed in Escherichia coli using 3H-FPP and biotinylated-DESGPGCMSCKCVLS peptide as substrates incubated for 30 mins by scintillation proximity assay. Put shortly:
as §2

In test [8] the test system is Human immunodeficiency virus 1. As to the kind of experiment: Reactivation of latent HIV-1 infected in human Jurkat 2C4 cells assessed as increase in HIV-1 transcription incubated for 24 hrs by Steady-Glo luciferase reporter gene assay. As to conditions: for EC50: Human immunodeficiency virus 1, 2C4, 24 h. Format: functional, organism-based. Put shortly:
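Jurkat 2C4 latent HIV reporter line (minimal provirus, Tat H12L, LTR-driven luciferase); latency reversal measured as increase in luciferase luminescence in cell lysates.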
For orientation: In a reporter assay the amount or activity of a reporter protein is the signal.

For test [9], the target named is T3, Protein farnesyltransferase/geranylgeranyltransferase type-1 subunit alpha (Homo sapiens, UniProt P49354). Put plainly: Displacement of (1-(2-aminoethyl)-3,5-dimethyl-1H-pyrazol-4-yl)(4-((1-neopentyl-1H-benzo[d]imidazol-2-yl)methyl)piperazin-1-yl)methanone from FNTA in vorinostat-stimulated human Jurkat 2C4 cells infected with latent HIV-1 by pull-down experiment based competitive binding assay.

Test [10] can be described thus: Inhibition of recombinant rat FTase expressed in Escherichia coli using 3H-FPP and biotinylated-DESGPGCMSCKCVLS peptide as substrates incubated for 30 mins in presence of 5 mM ATP by scintillation proximity assay. The essentials: as §2
The nature of test [11]: Inhibition of recombinant rat FTase expressed in Escherichia coli using 3H-FPP and biotinylated-DESGPGCMSCKCVLS peptide as substrates incubated for 30 mins in presence of 5 mM DMA-PP by scintillation proximity assay. Put shortly: as §2
Test [12] is described as follows: Inhibition of recombinant rat FTase expressed in Escherichia coli using 3H-FPP and biotinylated-DESGPGCMSCKCVLS peptide as substrates incubated for 30 mins in presence of 2 mM DMA-PP by scintillation proximity assay. The essentials: as §2
In test [13] the target is T4, Protein farnesyltransferase subunit beta (Homo sapiens, UniProt P49356). Put plainly: Displacement of (1-(2-aminoethyl)-3,5-dimethyl-1H-pyrazol-4-yl)(4-((1-neopentyl-1H-benzo[d]imidazol-2-yl)methyl)piperazin-1-yl)methanone from FNTB in vorinostat-stimulated human Jurkat 2C4 cells infected with latent HIV-1 by pull-down experiment based competitive binding assay.
The species entered for test [14] is Homo sapiens. As to the kind of experiment: Binding affinity to recombinant FTase (unknown origin) assessed as melting temperature at 20 uM by TdF assay (reference value: 46.2 +/- 0.2 degreeC).
Test [15] can be described thus: Inhibition of recombinant rat FTase expressed in Escherichia coli using 3H-FPP and biotinylated-DESGPGCMSCKCVLS peptide as substrates incubated for 30 mins in presence of 1 mM DMA-PP by scintillation proximity assay. The essentials:
as §2

A short description of test [16]: Inhibition of recombinant rat FTase expressed in Escherichia coli using 3H-FPP and biotinylated-DESGPGCMSCKCVLS peptide as substrates incubated for 30 mins in presence of 5 mM phosphate by scintillation proximity assay. The essentials:
as §2

Test [17] deals with Human immunodeficiency virus 1. As to the kind of experiment: Potentiation of vorinostat-induced reactivation of latent HIV-1 infected in human Jurkat 2C4 cells assessed as increase in HIV-1 transcription incubated for 24 hrs in presence of vorinostat by Steady-Glo luciferase reporter gene assay relative to control. Format: functional.
The target in test [18] is T3, Protein farnesyltransferase/geranylgeranyltransferase type-1 subunit alpha. Put plainly: Displacement of (4-((1-neopentyl-1H-benzo[d]imidazol-2-yl)methyl)piperazin-1-yl)(1,3,5-trimethyl-1H-pyrazol-4-yl)methanone from FNTA in vorinostat-stimulated human Jurkat 2C4 cells infected with latent HIV-1 by pull-down experiment based competitive binding assay. Put shortly: as §1

The target of test [19] is T1, Mitochondrial inner membrane m-AAA protease component AFG3L2. As to the kind of experiment: Displacement of (4-((1-neopentyl-1H-benzo[d]imidazol-2-yl)methyl)piperazin-1-yl)(1,3,5-trimethyl-1H-pyrazol-4-yl)methanone from AFG3L2 in vorinostat-stimulated human Jurkat 2C4 cells infected with latent HIV-1 by pull-down experiment based competitive binding assay. Format: tissue-based. Put shortly: as §1

Test [20] deals with T4, Protein farnesyltransferase subunit beta. Put plainly: Displacement of (4-((1-neopentyl-1H-benzo[d]imidazol-2-yl)methyl)piperazin-1-yl)(1,3,5-trimethyl-1H-pyrazol-4-yl)methanone from FNTB in vorinostat-stimulated human Jurkat 2C4 cells infected with latent HIV-1 by pull-down experiment based competitive binding assay. It counts as tissue-based. Put shortly:
as §1

Test [21] deals with T2, NmrA-like family domain-containing protein 1. As to the kind of experiment: Displacement of (4-((1-neopentyl-1H-benzo[d]imidazol-2-yl)methyl)piperazin-1-yl)(1,3,5-trimethyl-1H-pyrazol-4-yl)methanone from NMRAL1 in vorinostat-stimulated human Jurkat 2C4 cells infected with latent HIV-1 by pull-down experiment based competitive binding assay. It counts as tissue-based. The essentials:
as §1

T1 sequence (Q9Y4W6 whole entry): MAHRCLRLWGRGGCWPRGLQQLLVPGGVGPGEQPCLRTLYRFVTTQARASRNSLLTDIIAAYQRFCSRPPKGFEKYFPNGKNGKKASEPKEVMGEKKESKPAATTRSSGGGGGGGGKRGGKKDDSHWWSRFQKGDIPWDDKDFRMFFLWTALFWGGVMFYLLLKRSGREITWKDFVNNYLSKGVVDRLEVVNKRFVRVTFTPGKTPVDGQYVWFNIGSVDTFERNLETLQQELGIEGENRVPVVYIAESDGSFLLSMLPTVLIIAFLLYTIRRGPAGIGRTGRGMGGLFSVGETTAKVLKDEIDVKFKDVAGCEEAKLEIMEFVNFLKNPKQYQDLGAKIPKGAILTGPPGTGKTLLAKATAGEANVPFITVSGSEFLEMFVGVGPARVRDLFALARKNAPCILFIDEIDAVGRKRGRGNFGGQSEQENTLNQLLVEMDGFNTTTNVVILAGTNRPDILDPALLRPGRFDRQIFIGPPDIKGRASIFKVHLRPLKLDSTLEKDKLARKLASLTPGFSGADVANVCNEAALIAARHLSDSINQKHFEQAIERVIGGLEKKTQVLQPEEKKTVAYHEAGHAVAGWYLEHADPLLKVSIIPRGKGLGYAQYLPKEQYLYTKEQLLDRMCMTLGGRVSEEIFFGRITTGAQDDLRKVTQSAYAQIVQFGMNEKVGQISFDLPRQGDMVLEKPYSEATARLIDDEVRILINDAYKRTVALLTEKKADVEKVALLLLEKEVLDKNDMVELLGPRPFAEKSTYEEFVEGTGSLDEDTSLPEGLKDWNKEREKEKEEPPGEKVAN
T2 sequence (Q9HBL8 whole entry, the tested form may be a part): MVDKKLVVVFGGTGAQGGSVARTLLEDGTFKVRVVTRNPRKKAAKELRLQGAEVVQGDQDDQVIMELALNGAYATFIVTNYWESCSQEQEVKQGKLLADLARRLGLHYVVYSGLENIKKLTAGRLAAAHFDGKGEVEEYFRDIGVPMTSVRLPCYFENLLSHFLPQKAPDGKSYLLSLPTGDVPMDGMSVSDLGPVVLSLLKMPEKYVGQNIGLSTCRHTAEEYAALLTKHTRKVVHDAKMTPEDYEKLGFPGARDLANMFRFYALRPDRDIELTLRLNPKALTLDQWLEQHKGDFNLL
T4 sequence (P49356 whole entry): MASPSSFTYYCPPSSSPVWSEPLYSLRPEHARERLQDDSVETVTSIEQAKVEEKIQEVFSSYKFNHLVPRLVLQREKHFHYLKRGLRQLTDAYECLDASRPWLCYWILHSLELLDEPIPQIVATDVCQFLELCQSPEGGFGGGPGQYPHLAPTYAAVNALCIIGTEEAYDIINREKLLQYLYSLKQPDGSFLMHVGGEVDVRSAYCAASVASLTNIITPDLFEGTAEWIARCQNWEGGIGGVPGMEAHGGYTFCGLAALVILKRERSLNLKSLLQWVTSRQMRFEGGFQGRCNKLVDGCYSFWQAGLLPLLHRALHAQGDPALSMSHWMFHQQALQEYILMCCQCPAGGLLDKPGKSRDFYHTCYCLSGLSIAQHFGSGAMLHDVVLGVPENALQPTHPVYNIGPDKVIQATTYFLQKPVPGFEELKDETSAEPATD

Turning to `Cc1nn(C)c(C)c1C(=O)N1CCN(Cc2nc3ccccc3n2CC(C)(C)C)CC1`, the Kd was determined as 19000 nM in test [1], 19000 nM in test [4], 340 nM in test [9] and 475 nM in [13]. Further, the ΔTm in the test listed under Homo sapiens [2] amounted to 4.2 °C. Moreover, the figures for the EC50 in test [3] and in [8] were 340 nM and over 8000 nM, respectively. The IC50 is 2100 nM in test [5]; 2500 nM in [6]; at least 20000 nM in [7]; 250 nM in [10]; 500 nM in [11]; 900 nM in [12]. Further, the figures for the IC50 in test [15] and in [16] were 1000 nM and 1300 nM, respectively. In addition, the Tm in the test listed under Homo sapiens [14] was 50.4 °C. Also, the Activity in test [17] is reported as 100%.
In the case of `CCn1c(CN2CCN(C(=O)c3c(C)nn(C)c3C)CC2)nc2ccccc21`, the ΔTm in the test filed under Homo sapiens [2] was found to be 2 °C. Besides, the EC50 in [3] and in test [8] was over 8000 nM throughout. For the same compound, the IC50 in test [5], in test [6], in test [10] and in [16] was over 40000 nM in each case. The inhibition entry in test [18], in test [19], in test [20] and in test [21] was “inactive” in each case.
Regarding `N#Cc1ccc(Cn2cncc2CN2CCN(c3cccc(Cl)c3)C(=O)C2)cc1` [L-778123 FREE BASE], the EC50 in test [3] came to 170 nM. In addition, the IC50 in [5] was determined as 50 nM; in test [6] it was 70 nM; in [7] it was 50 nM; in [10], 50 nM; in test [11], 70 nM; in [12], 100 nM. Moreover, the IC50 in test [15] came to 40 nM; in test [16], 70 nM. Also, in test [8], the result was Active. In test [17], the Activity is 100%.
With `CC(=O)NCCn1nc(C)c(C(=O)N2CCN(Cc3nc4ccccc4n3CC(C)(C)C)CC2)c1C`, the figures for the EC50 in test [3] and in test [8] were 1100 nM and over 8000 nM, respectively.
